In the library only some 5.8% were active in any assay of this set; here they are far more common.
NCF1 inh: blocks human p47phox regulatory protein of NADPH oxidases. P14598. p47phox/p22phox peptide binding, fluorescence polarization, 2 h. inhibition, % at 24.7 µM. 220,000 tested, 0.53% active;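 active = inhibition above about 30%, limit read from the data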
RBBP9 inh: blocks human serine hydrolase RBBP9; O75884; recombinant RBBP9, FP-Rh probe fluorescence polarization; inhibition, % at 7.94 µM; 220,000 tested, 0.2% active; AID 1515;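 active = inhibition above the campaign mean of all tested compounds plus 3 SD, cut at about 14% in these data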
Target sequence (O75884 whole entry, looked up): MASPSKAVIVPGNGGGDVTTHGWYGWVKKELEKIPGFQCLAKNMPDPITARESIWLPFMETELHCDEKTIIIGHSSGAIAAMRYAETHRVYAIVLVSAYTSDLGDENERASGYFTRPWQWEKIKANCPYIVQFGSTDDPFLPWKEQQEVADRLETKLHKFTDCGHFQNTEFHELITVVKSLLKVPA
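Measured by: FP readout at 525/598 nm; material: recombinant human RBBP9; also added: Serine-hydrolase probe FP-Rh, 375 nM pre-mixing; medium: Tris buffer pH 8.0, NaCl, Pluronic; replication: one well per compound; doses: one concentration, 7.94 µM nominal, 0.794% DMSO; timing: preincubation 30 min plus labeling 45 min at 25 °C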
ROMK mod: modulates human ROMK potassium channel activity; P48048; Tet-inducible ROMK, thallium flux fluorescence; actives lie on both sides; B-score at 10 µM; 130,000 tested, 2% active;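 active = signal ratio slope over the read window, or its plate-corrected B-score, at least 3 SD from the plate mean, either direction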;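 also: B-score of the F/F0 ratio slope over 7 to 12 s after thallium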
14-3-3 Bad inh: disrupts binding of bovine 14-3-3 zeta to phospho-Bad peptide | P63103 | TR-FRET 14-3-3zeta/Dy647-pBad peptide displacement, 1 h | inhibition, % at 21.7 µM | 220,000 tested, 0.71% active;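 active = inhibition above about 70%, limit read from the data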
Target sequence (P63103 whole entry, looked up): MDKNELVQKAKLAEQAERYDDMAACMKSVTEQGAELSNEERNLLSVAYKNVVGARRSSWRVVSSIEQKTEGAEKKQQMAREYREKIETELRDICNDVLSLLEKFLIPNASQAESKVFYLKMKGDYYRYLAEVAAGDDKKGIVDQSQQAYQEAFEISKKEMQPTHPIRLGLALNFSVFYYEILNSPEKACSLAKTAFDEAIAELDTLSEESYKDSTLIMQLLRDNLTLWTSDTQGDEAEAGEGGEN
WT yeast gro inh: growth inhibition of WT yeast, mitochondrial fusion screen; mitochondrial fusion phenotypic screen, WT strain; inhibition, % at 10 µM; 190,000 tested, 2.1% active; in the data active = inhibition above about 58%; tested in S. cerevisiae
Cl transport mod: modulators of human KCC2 chloride dependent transport; Q9H2X9; KCC2 cells, thallium flux FluoZin-2 fluorescence; B-score of Tl+ flux slope (higher = more flux/activation; lower = inhibition) at 10 µM; 190,000 tested, 2.2% active;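 active = thallium flux slope and its plate-corrected score both differing from the plate sample mean at a set confidence after two filtering rounds, in either direction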;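 also: slope of fluorescence scaled to starting intensity during 10 to 20 s after thallium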
Numbers stand for hits; n = inactive; x = not tested or not shown; + = active, no number.

SMILES	NCF1 inh	RBBP9 inh	ROMK mod	14-3-3 Bad inh	WT yeast gro inh	Cl transport mod
N#Cc1c2ccc(O)cc2n2ccccc12	n	n	-4.7	n	n	-4.2
S=C(NCc1ccc(Cl)cc1Cl)NC1CCCCC1	n	n	n	n	83	n
COC(=O)c1ccccc1NC(=S)NC(=O)COc1ccc(C)cc1	x	n	x	x	x	n
O=C(NCc1ccccc1)c1ccc(C(=O)N(C2CCCCC2)C2CCCCC2)cc1	n	n	n	n	62	n
CCN(CC)S(=O)(=O)c1ccc(C(=O)Nc2nnc(COC)o2)cc1	x	n	n	n	n	n
COc1ccc(C(=O)NC(=O)COC(=O)c2ccc3ncsc3c2)cc1	n	n	n	78	n	n
COc1ccc(NC(=S)NC(=O)c2ccccc2Cl)cc1	n	n	5.4	n	n	21
O=C(Nc1nccs1)c1cncc(Br)c1	n	n	n	n	n	n
O=C(COC(=O)c1ccncc1)Nc1cc(Cl)c(Cl)cc1Cl	n	n	x	n	71	n
CCc1nnc(NC(=O)c2ccc(S(=O)(=O)N(CC)Cc3ccccc3)cc2)o1	n	n	x	n	63	n
COC(=O)c1cccc(Oc2cccc(Cl)n2)c1	n	n	n	n	n	n
Cc1c(CCOC(=O)C23CC4CC(CC(C)(C4)C2)C3)sc[n+]1Cc1ccccc1	n	n	n	n	n	x
O=C(CN1C(=O)C(=O)N(Cc2ccccc2)C1=O)Nc1ccc(F)c(Cl)c1	n	n	n	n	n	n
COc1ccc2cc(OC)c(C(=O)N3CCOCC3)cc2c1	37	n	n	n	n	n
CCC(=O)N(NC1=NS(=O)(=O)c2ccccc21)S(=O)(=O)c1ccc(C)cc1	n	n	n	n	n	n
CCOC(=O)C1CCN(c2nc(-c3ccc(C)cc3)nc3ccccc23)CC1	n	n	n	n	71	n
Cc1ccc(-c2nnc(Nc3ccc4c(c3)OCO4)c3ccccc23)cc1S(N)(=O)=O	n	n	x	n	n	n
O=C(Nc1ccc(NC(=S)NC(=O)c2cccs2)cc1)c1ccccc1	n	n	n	n	n	n
Cc1cc(NS(=O)(=O)c2ccc(NC(=O)CSc3nc4ncccc4[nH]3)cc2)nc(C)n1	n	n	x	n	x	n
CCN(CC)CCCN1C(=O)C(=O)/C(=C(/O)c2ccc(OC)cc2)C1c1ccco1 (stereo unspecified)	x	x	n	x	x	x
Cc1ccc(SCc2cn3c(C)csc3n2)cc1	n	n	x	n	74	n
CCN(CC)c1ncnc2scc(C3COc4ccccc4O3)c12 (stereo unspecified)	n	n	x	n	85	n
Cc1ccc2[nH]cc(C(=O)CN3CCN(C)CC3)c2c1	n	n	x	n	n	n
COc1ccc(-c2[nH]c(-c3ccc4c(c3)OCO4)nc2-c2ccccc2)cc1	n	n	x	n	71	x
CCc1cc(CNC(=O)CC2C(=O)NCCN2Cc2c(F)cccc2Cl)on1 (stereo unspecified)	91	n	n	n	n	n
SMILES	NCF1 inh	RBBP9 inh	ROMK mod	14-3-3 Bad inh	WT yeast gro inh	Cl transport mod
Cc1ccc(-c2nnc(-c3ccccc3)c(-c3ccccc3)n2)cc1	n	n	x	n	76	n
O=c1[nH]c2cc3c(cc2cc1CN(CCO)S(=O)(=O)c1ccccc1)OCCO3	n	n	n	n	x	n
COc1ccc(Br)cc1/C=C/C(=O)c1ccc(NC(C)=O)cc1	n	n	x	n	84	n
CCOC(=O)C1C(=O)CC(=O)CC1CC(C)SCC (stereo unspecified)	79	n	x	n	n	n
c1ccc(CN2CCN(c3ncnc4c3[nH]c3ccccc34)CC2)cc1	n	n	-3.7	x	n	-5.7
O=C(CSc1nnc(-c2ccncc2)o1)NC1CCCCC1	n	n	x	n	n	n
C/C(=N\NC(=O)c1ccc(-c2ccccc2)cc1)C1C(=O)c2ccccc2C1=O	n	n	n	n	n	n
CC(C)CNC(=S)NC(=O)c1ccccc1Cl	n	n	x	n	n	50
Cc1cccc2nc(CSc3ccc(Cl)cc3)cn12	n	n	n	n	73	n
O=C(NN1CCOCC1)c1ccc(Cl)s1	n	n	n	n	n	n
